In the library only some 4.8% were active in any assay of this set; here they are far more common.
FLuc act counter: firefly luciferase counter-screen for stimulation assays; P08659; ATPlite luciferase biochemical, luminescence, 10 min; 0 = ATP-free wells, 1 = DMSO control; activation factor at 10 µM; 200,000 tested, under 10 active; AID 1027;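 active = luciferase activation factor, scaled between plate controls, of at least 2 with compound at 10 µM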
Target sequence (P08659 whole entry, looked up): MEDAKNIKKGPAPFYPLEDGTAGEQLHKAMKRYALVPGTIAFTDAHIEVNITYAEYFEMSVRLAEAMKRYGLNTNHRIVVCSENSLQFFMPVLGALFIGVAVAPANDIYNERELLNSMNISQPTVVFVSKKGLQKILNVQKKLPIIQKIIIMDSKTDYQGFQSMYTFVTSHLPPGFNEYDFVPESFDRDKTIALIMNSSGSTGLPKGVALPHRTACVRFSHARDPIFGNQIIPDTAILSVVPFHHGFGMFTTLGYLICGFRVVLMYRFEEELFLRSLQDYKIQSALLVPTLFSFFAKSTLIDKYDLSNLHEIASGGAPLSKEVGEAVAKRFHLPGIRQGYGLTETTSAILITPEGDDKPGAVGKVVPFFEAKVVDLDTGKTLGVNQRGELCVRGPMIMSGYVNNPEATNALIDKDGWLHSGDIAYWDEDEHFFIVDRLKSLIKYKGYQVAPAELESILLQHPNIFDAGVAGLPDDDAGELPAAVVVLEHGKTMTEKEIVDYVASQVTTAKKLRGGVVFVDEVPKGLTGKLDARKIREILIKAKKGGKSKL
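assay system = Luciferase/luciferin detection reagent, cell-free biochemical luciferase assay | also added = ATP substrate | times = 10 min post-reagent at room temperature | measured by = luminescence from luciferase reaction | measure = luciferase activation, seen as luminescence increase over controls | benchmarks = low control with PBS replacing ATP, high control enzyme plus ATP without compound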
NF-kB neuron act: raises NF-kB expression in human neuronal cells; AID 1239; NF-kB reporter expression; active compounds read high; fold change at 12.5 µM; 190,000 compounds, 1.6% hits; in the data active = fold change above about 3.3
APP transl inh: APP translation inhibition. SH-SY5Y APP 5'UTR-luciferase reporter, luminescence. inhibition, % at 2 µM. 190,000 compounds, 0.82% hits. AID 1285;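 active = inhibition above a set limit, derived from the sample mean plus 3 SD, cut at about 45% in these data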
APP 5'UTR act: APP 5'UTR luciferase reporter activation; activation, % at 2 µM; SH-SY5Y APP 5'UTR luciferase reporter, luminescence; zero percent = DMSO vehicle wells; 190,000 compounds, 1% hits; AID 1276;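 active = activation above a set limit, based on mean plus 3 SD of controls, cut at about 140% in these data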
STAT1 act: increases IFN-gamma driven STAT1 reporter signal; NIH 3T3 STAT1-luciferase reporter, luminescence; 100% = IFN-gamma alone, no compound; activation (% of control), % at 5.5 µM; 200,000 compounds, 2.6% hits; AID 932;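 active = activation above the screen-wide mean activation plus 3 SD, cut at about 130% in these data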
FLuc inhib CS: counter-screen for luciferase assay inhibitors: firefly luciferase inhibition; P08659; ATPLite firefly luciferase biochemical luminescence, 10 min; inhibition, % at 10 µM; 200,000 compounds, 1.5% hits; AID 1006;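 active = inhibition above about 50% when tested at 10 µM, limit read from the data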
Large screens that a line does not name were inactive.

CCOC(=O)c1ccc(NC(=O)c2cn(CCC#N)nc2-c2ccc3c(c2)OCCO3)cc1	none
O=C(NCCc1ccccc1)c1nc(-c2cccs2)no1	none
CCOc1ccc(NC(=O)CN(C)Cc2cc(=O)n3c(-c4ccccc4)csc3n2)cc1OCC	none
O=C(Nc1ccccc1)OCc1cncs1	none
O=c1c2ccccc2nc2sc3ccccc3n12	STAT1 act 140.9
CC(C)c1nnc(NC(=O)C2CCCO2)s1 (stereo not given)	none
O=C1/C(=C\c2ccc(Br)o2)Cc2ccccc21	none
CCOc1ccc2nc(SCC(=O)c3ccc(Cl)s3)sc2c1	none
Cc1cc(C(=O)NCCc2ccccc2)c2cc(F)ccc2n1	none
COc1ccc(C(=O)CSc2nnc(CN3CCCCC3)n2-c2ccc(Cl)cc2)cc1OC	none
O=C(/C=C/Nc1ccc(F)c(Cl)c1)c1ccco1	STAT1 act 149.7
Clc1ccc(Br)cc1-c1nc(-c2ccncc2)no1	STAT1 act 137.0
Cc1ccc(NC(=O)C(=O)NCC2CCCO2)cc1 (stereo not given)	STAT1 act 136.8
CCCCNc1ncnc2c1cnn2-c1ccccc1	NF-kB neuron act 5.65, STAT1 act 134.2
CC(=O)c1ccc(NC(=O)Nc2cccc(Cl)c2)cc1	NF-kB neuron act 3.63
Cc1cc(C)nc(N=Nc2c(O)n(Cc3ccc(Cl)cc3)c3ccccc23)n1	none
Cn1c(SCc2nnc(-c3ccccc3Br)o2)nc2sc3c(c2c1=O)CCC3	NF-kB neuron act 4.53
Clc1ccc2oc(-c3ccccc3)cc(=NCCCN3CCOCC3)c2c1	STAT1 act 146.6
CCN(Cc1cn2cccnc2n1)C1CCCCC1	none
CC1Oc2ccccc2C=C1/C=N/NC(=O)c1ccccc1O (stereo not given)	FLuc inhib CS 78.3
Nc1cc(-c2nc3ncccc3o2)ccc1Cl	STAT1 act 129.9
COc1ccc2nc(Nc3ccccc3OC)sc2c1	NF-kB neuron act 7.9, APP 5'UTR act 202, FLuc inhib CS 87
O=C1/C(=C\c2ccc3c(c2)OCO3)CCC/C1=C/c1ccc2c(c1)OCO2	none
CCC(C)(C)C1CCc2c(sc(NC(=O)c3cccs3)c2C(N)=O)C1 (stereo not given)	none
CC(=O)/C(N=Nc1c(C)n(C)n(-c2ccccc2)c1=O)=C(\C)O	APP transl inh 79
O=S1(=O)N=C(Nc2ccc(N3CCOCC3)c(Cl)c2)c2ccccc21	STAT1 act 146
CCOC(=O)/C(C)=C1\NC(C)(C)Cc2ccccc21	none
COc1ccc(/C=C2/CCc3ccccc3C2=O)cc1OC	NF-kB neuron act 3.43
CC1=CC(=C2C(=O)c3ccccc3C2=O)C=C(C)N1C	STAT1 act 135.4
COc1ccc(C(=O)NNC(=O)CCn2nnc(-c3ccc(Cl)cc3)n2)cc1OC	none
CCOC(=O)/C(=C\c1cccnc1)C(=O)c1cc(C(C)=O)c(Nc2ccccc2)s1	none
CCN(CC)C(=O)CC(c1ccc(F)cc1)c1ccco1 (stereo not given)	none
O=C(/C=C/c1cccs1)N1CCc2ccccc21	NF-kB neuron act 8.1, APP 5'UTR act 187, STAT1 act 134, FLuc inhib CS 92
COc1cc(C=O)ccc1OCc1ccc(Cl)nc1	STAT1 act 136, FLuc inhib CS 59 (no result: NF-kB neuron act)
COc1ccc(/C=C/C(=O)c2ccc3c(c2)OCO3)c(OC)c1	APP 5'UTR act 152.5, STAT1 act 129.3, FLuc inhib CS 77.7
Cc1ccccc1Nc1nc(N)nc(COC(=O)c2cccn2C)n1	STAT1 act 141
COc1ccccc1CNC(=O)CSc1ccsc1[N+](=O)[O-]	STAT1 act 136.8
O=C(CCSCc1ccccc1)Nc1ccc2c(c1)OCCO2	none
CC(C)(C)c1csc(NC(=O)Nc2ccccc2)n1	NF-kB neuron act 4.9, STAT1 act 136
CCOC(=O)c1cc(C#N)c(Oc2ccccc2OC)nc1-c1ccccc1	none
COc1ccc(-c2nc(CS(=O)CC(=O)NCc3ccco3)c(C)o2)cc1 (stereo not given)	none
Cc1occc1C(=O)N/N=C/C=C/c1ccccc1	STAT1 act 146.5
COc1cc(OC)nc(NC(=O)NS(=O)(=O)c2ccc(F)cc2)n1	none (no result: NF-kB neuron act)
C/C(=N\N1C(=O)c2ccccc2NC1c1ccccc1)c1ccccc1O (stereo not given)	STAT1 act 139.7

High-throughput results from PubChem.
